The values below come from ChEMBL document CHEMBL4190192, “Interaction of 7-Alkoxycoumarins with the Aryl Hydrocarbon Receptor” (J Nat Prod, 2017).

What all share (format): cell-based
Data set [1] concerns the target T1, Aryl hydrocarbon receptor (Homo sapiens, UniProt P35869).
T1 sequence (P35869 whole entry): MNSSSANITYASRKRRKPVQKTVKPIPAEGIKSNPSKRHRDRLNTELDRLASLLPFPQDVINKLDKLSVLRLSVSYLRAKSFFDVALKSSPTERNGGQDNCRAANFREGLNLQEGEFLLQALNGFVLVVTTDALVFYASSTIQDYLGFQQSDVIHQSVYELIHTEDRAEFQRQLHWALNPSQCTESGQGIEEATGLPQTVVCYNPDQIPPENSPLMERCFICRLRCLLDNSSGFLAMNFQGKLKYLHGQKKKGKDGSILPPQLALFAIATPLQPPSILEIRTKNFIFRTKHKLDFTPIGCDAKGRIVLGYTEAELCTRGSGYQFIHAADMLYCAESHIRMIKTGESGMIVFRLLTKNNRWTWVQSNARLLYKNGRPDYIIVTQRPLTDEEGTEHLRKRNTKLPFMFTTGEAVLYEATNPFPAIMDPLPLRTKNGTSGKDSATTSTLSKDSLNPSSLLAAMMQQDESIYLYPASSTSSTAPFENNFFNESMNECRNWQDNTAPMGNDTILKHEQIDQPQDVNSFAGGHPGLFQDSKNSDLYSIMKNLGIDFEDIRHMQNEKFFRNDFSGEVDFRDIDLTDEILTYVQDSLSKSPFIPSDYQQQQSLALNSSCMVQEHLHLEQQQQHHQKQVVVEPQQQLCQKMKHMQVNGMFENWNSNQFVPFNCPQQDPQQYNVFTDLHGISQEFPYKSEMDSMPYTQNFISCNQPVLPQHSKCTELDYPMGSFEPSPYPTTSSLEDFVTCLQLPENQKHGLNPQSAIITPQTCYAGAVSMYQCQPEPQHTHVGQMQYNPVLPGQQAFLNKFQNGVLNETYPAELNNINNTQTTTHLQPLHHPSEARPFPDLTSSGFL
Put plainly: Agonist activity at AhR (unknown origin) expressed in mouse H1L1.1c2 cells after 8 to 10 hrs by luciferase reporter gene assay. In short, it runs like this:
(§1)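 AhR luciferase reporter cells were grown and treated with compounds at three concentrations (1, 10 and 100 μM). The reference ligand FICZ was run at 1 μM. The read-out was luciferase activity. Data are given as mean ± SD, with significance at P < 0.05, < 0.01 and < 0.001.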
(In general: Reporter assays use an easily measured gene product as a stand-in for the process of interest.)

Data set [2] has as its target T1, Aryl hydrocarbon receptor. Put plainly: Antagonist activity at AhR (unknown origin) expressed in mouse H1L1.1c2 cells assessed as inhibition of FICZ-induced AhR activation at 1 to 100 uM after 8 to 10 hrs by luciferase reporter gene assay.
In data set [3] the target is T1, Aryl hydrocarbon receptor. Put plainly: Agonist activity at AhR (unknown origin) expressed in mouse H1L1.1c2 cells at 100 uM after 8 to 10 hrs by luciferase reporter gene assay.
Data set [4] deals with T1, Aryl hydrocarbon receptor. Nature of the data set: Agonist activity at AhR (unknown origin) expressed in mouse H1L1.1c2 cells at 1 to 100 uM after 8 to 10 hrs by luciferase reporter gene assay. In short, it runs like this: as §1

For the compound `COc1cc(/C=C/C(=O)O)ccc1OCC=C(C)C` [BOROPINIC ACID], in data set [1], the Activity entry is “Dose-dependent effect”. Further, the “inhibition (INH)” value in data set [2] is “Not Active”.

On to `CCC#CCOc1ccc2ccc(=O)oc2c1` [7-(2-PENTYNYLOXY)COUMARIN], for which, in data set [2], the “inhibition (INH)” value is listed as “Not Active”. Besides, the result in data set [3] was Active.

Regarding `CC(C)CCOc1ccc2ccc(=O)oc2c1`, in data set [2], the “inhibition (INH)” value is “Not Active”. Besides, the Activity entry in data set [4] is reported as “Not Active”.

For the compound `C=CCOc1ccc2ccc(=O)oc2c1` [7-ALLYLOXYCOUMARIN], in data set [2], the “inhibition (INH)” value is listed as “Not Active”. In addition, in data set [4], the Activity entry was “Not Active”.

Take `CCCOc1ccc2ccc(=O)oc2c1` [7-PROPOXYCOUMARIN]: the “inhibition (INH)” value in data set [2] is “Active”. Besides, the Activity result in data set [4] was “Not Active”.

As for `CC(C)=CCC/C(C)=C/COc1ccc2ccc(=O)oc2c1`, in data set [2], the “inhibition (INH)” value was “Not Active”. The Activity result in data set [4] is listed as “Not Active”.

Regarding `C/C=C/COc1ccc2ccc(=O)oc2c1` [(E)-7-(2-BUTENYLOXY)COUMARIN], the “inhibition (INH)” value in data set [2] is recorded as “Not Active”. The result in data set [3] was Active.

On to `O=c1ccc2ccc(O)cc2o1` [UMBELLIFERONE], for which the “inhibition (INH)” value in data set [2] was “Not Active”. In addition, the Activity result in data set [4] was “Not Active”.

Turning to `COc1cc(/C=C/C(=O)O)ccc1OC/C=C(\C)CCC=C(C)C`, in data set [2], the “inhibition (INH)” value was “Not Active”. In addition, the Activity entry in data set [4] is recorded as “Not Active”.

With `CCOc1ccc2ccc(=O)oc2c1` [ETHOXYCOUMARIN], in data set [2], the “inhibition (INH)” value is on record as “Not Active”. Moreover, in data set [4], the Activity entry is listed as “Not Active”.

For `CC(C)=CCOc1ccc2ccc(=O)oc2c1` [7-PRENYLOXYCOUMARIN], in data set [1], the Activity result is “Dose-dependent effect”. In addition, in data set [2], the “inhibition (INH)” value is “Not Active”.

As for `CC(C)(C)COc1ccc2ccc(=O)oc2c1`, in data set [2], the “inhibition (INH)” value is listed as “Not Active”. In addition, in data set [3], the result was Active.

Consider `COc1ccc2ccc(=O)oc2c1` [HERNIARIN], for which the “inhibition (INH)” value in data set [2] is reported as “Not Active”. Moreover, the Activity result in data set [4] is “Not Active”.
